Results reported in ChEMBL document CHEMBL5257020, “Discovery of a 9-mer Cationic Peptide (LTX-315) as a Potential First in Class Oncolytic Peptide” (J Med Chem, 2016).
Where a SMILES comes first, the peptide text is derived from it. [ ]: non-standard residue; d: D form. ξ: configuration not given here. ξDip = NC(C(=O)O)C(c1ccccc1)c1ccccc1

Legend:
[1] = test system: Raji; assay: Cytotoxicity against human Raji cells assessed as inhibition of cell proliferation incubated for 4 hrs by MTS assay; type: functional, cell-based
Procedure, shortened: (§1)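 Cells grown in RPMI-1640 with 2 mM L-glutamine and 10% FBS, plated, then held 24 h at 37 °C. Adherent lines washed once in FBS-free medium. Cells exposed 4 h at 37 °C, 5% CO2 in FBS-free medium to 10 concentrations (1/4 steps, 400 μM top). 1% Triton X-100 served as positive control. MTS/PMS added for 2 h, then OD 490 nm read. IC50 from semilog curves; three independent experiments, quadruplicate wells.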

[2] = Cytotoxicity against human MINO cells assessed as inhibition of cell proliferation incubated for 4 hrs by MTS assay; type: functional, cell-based; procedure, shortened: as §1
[3] = test system: KARPAS-299; assay: Cytotoxicity against human KARPAS-299 cells assessed as inhibition of cell proliferation incubated for 4 hrs by MTS assay; type: functional, cell-based; conditions: KARPAS-299, 4 h; procedure, shortened: as §1
[4] = test system: CCRF-CEM; assay: Cytotoxicity against human CCRF-CEM cells assessed as inhibition of cell proliferation incubated for 4 hrs by MTS assay; type: functional, cell-based; procedure, shortened: as §1
[5] = Cytotoxicity against human MRC5 cells assessed as inhibition of cell proliferation incubated for 4 hrs by MTT assay; type: toxicity, cell-based
Procedure, shortened: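 MRC-5 human embryonic lung fibroblasts cultured in MEM with 2 mM L-glutamine and 10% FBS, without antibiotics, at 37 °C in humidified 5% CO2. Cultures were tested for mycoplasma. IC50 from three or more independent measurements, given as mean ± SD.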

[6] = Cytotoxicity against mouse AT84 cells assessed as inhibition of cell proliferation incubated for 4 hrs by MTT assay; type: functional, cell-based; conditions: AT84, 4 h
[7] = test system: HL-60; assay: Cytotoxicity against human HL-60 cells assessed as inhibition of cell proliferation incubated for 4 hrs by MTS assay; type: functional, cell-based; conditions: HL-60, 4 h; procedure, shortened: as §1
[8] = test system: MCF7; assay: Cytotoxicity against human MCF7 cells assessed as inhibition of cell proliferation incubated for 4 hrs by MTS assay; type: functional, cell-based; conditions: MCF7, 4 h; procedure, shortened: as §1
[9] = test system: MCF7; assay: Cytotoxicity against human MCF7 cells transfected with MDR1 assessed as inhibition of cell proliferation incubated for 4 hrs by MTS assay; type: functional, cell-based; conditions: MCF7, 4 h; procedure, shortened: as §1
[10] = test system: IGROV-1; assay: Cytotoxicity against human IGROV-1 cells assessed as inhibition of cell proliferation incubated for 4 hrs by MTS assay; type: functional, cell-based; conditions: IGROV-1, 4 h; procedure, shortened: as §1
[11] = test system: K562; assay: Cytotoxicity against human K562 cells assessed as inhibition of cell proliferation incubated for 4 hrs by MTS assay; type: functional, cell-based; conditions: K562, 4 h; procedure, shortened: as §1
[12] = test system: K562; assay: Cytotoxicity in imatinib resistant human K562 cells assessed as inhibition of cell proliferation incubated for 4 hrs by MTS assay; type: functional, cell-based; conditions: K562, 4 h
Procedure, shortened: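 Oncodesign panel MTS/PMS assay. Cells in RPMI-1640 + 10% FBS. After 24 h pre-plating, adherent lines washed in FBS-free medium. Cells exposed 4 h at 37 °C in FBS-free medium to 10 concentrations, 1/4 dilutions from 400 μM top. Triton X-100 (1% final) positive control. MTS/PMS added, 2 h, OD 490 nm. IC50 from semilog curves. Three independent experiments, quadruplicate wells.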

[13] = test system: Daudi; assay: Cytotoxicity against human Daudi cells assessed as inhibition of cell proliferation incubated for 4 hrs by MTS assay; type: functional, cell-based; procedure, shortened: as §1
[14] = test system: U-937; assay: Cytotoxicity against human U-937 cells assessed as inhibition of cell proliferation incubated for 4 hrs by MTS assay; type: functional, cell-based; conditions: U-937, 4 h; procedure, shortened: as §1
[15] = test system: CEM-VLB; assay: Cytotoxicity against human CCRF-CEM/VLB cells assessed as inhibition of cell proliferation incubated for 4 hrs by MTS assay; type: functional, cell-based; procedure, shortened: as §1
[16] = test system: RPMI-8226; assay: Cytotoxicity against human RPMI-8226 cells assessed as inhibition of cell proliferation incubated for 4 hrs by MTS assay; type: functional, cell-based; conditions: RPMI-8226, 4 h; procedure, shortened: as §1
[17] = test system: MDA-MB-231; assay: Cytotoxicity against human MDA-MB-231 cells assessed as inhibition of cell proliferation incubated for 4 hrs by MTS assay; type: functional, cell-based; conditions: MDA-MB-231, 4 h; procedure, shortened: as §1
[18] = test system: MDA-MB-435S; assay: Cytotoxicity against human MDA-MB-435S cells assessed as inhibition of cell proliferation incubated for 4 hrs by MTS assay; type: functional, cell-based; procedure, shortened: as §1
[19] = test system: T47D; assay: Cytotoxicity against human T47D cells assessed as inhibition of cell proliferation incubated for 4 hrs by MTS assay; type: functional, cell-based; procedure, shortened: as §1
[20] = test system: HCT-15; assay: Cytotoxicity against human HCT-15 cells assessed as inhibition of cell proliferation incubated for 4 hrs by MTS assay; type: functional, cell-based; conditions: HCT-15, 4 h; procedure, shortened: as §1
[21] = test system: HT-29; assay: Cytotoxicity against human HT-29 cells assessed as inhibition of cell proliferation incubated for 4 hrs by MTS assay; type: functional, cell-based; conditions: HT-29, 4 h; procedure, shortened: as §1
[22] = Cytotoxicity against human HUVEC-C cells assessed as inhibition of cell proliferation incubated for 4 hrs by MTS assay; type: toxicity, cell-based; procedure, shortened: as §1
[23] = test system: 786-0; assay: Cytotoxicity against human 786-0 cells assessed as inhibition of cell proliferation incubated for 4 hrs by MTS assay; type: functional, cell-based; conditions: 786-0, 4 h; procedure, shortened: as §1
[24] = test system: SK-HEP1; assay: Cytotoxicity against human SK-HEP1 cells assessed as inhibition of cell proliferation incubated for 4 hrs by MTS assay; type: functional, cell-based; conditions: SK-HEP1, 4 h; procedure, shortened: as §1
[25] = test system: A549; assay: Cytotoxicity against human A549 cells assessed as inhibition of cell proliferation incubated for 4 hrs by MTS assay; type: functional, cell-based; conditions: A549, 4 h; procedure, shortened: as §1
[26] = test system: Calu-6; assay: Cytotoxicity against human Calu-6 cells assessed as inhibition of cell proliferation incubated for 4 hrs by MTS assay; type: functional, cell-based; conditions: Calu-6, 4 h; procedure, shortened: as §1
[27] = Cytotoxicity against human MRC5 cells assessed as inhibition of cell proliferation incubated for 4 hrs by MTS assay; type: toxicity, cell-based; procedure, shortened: as §1
[28] = test system: NCI-H460; assay: Cytotoxicity against human NCI-H460 cells assessed as inhibition of cell proliferation incubated for 4 hrs by MTS assay; type: functional, cell-based; conditions: NCI-H460, 4 h; procedure, shortened: as §1
[29] = test system: OVCAR-3; assay: Cytotoxicity against human OVCAR-3 cells assessed as inhibition of cell proliferation incubated for 4 hrs by MTS assay; type: functional, cell-based; conditions: OVCAR-3, 4 h; procedure, shortened: as §1
[30] = test system: SK-OV-3; assay: Cytotoxicity against human SK-OV-3 cells assessed as inhibition of cell proliferation incubated for 4 hrs by MTS assay; type: functional, cell-based; conditions: SK-OV-3, 4 h; procedure, shortened: as §1
[31] = test system: BXPC-3; assay: Cytotoxicity against human BXPC-3 cells assessed as inhibition of cell proliferation incubated for 4 hrs by MTS assay; type: functional, cell-based; conditions: BXPC-3, 4 h; procedure, shortened: as §1
[32] = test system: DU-145; assay: Cytotoxicity against human DU-145 cells assessed as inhibition of cell proliferation incubated for 4 hrs by MTS assay; type: functional, cell-based; conditions: DU-145, 4 h; procedure, shortened: as §1
[33] = test system: PC-3; assay: Cytotoxicity against human PC-3 cells assessed as inhibition of cell proliferation incubated for 4 hrs by MTS assay; type: functional, cell-based; conditions: PC-3, 4 h; procedure, shortened: as §1
[34] = test system: A-431; assay: Cytotoxicity against human A-431 cells assessed as inhibition of cell proliferation incubated for 4 hrs by MTS assay; type: functional, cell-based; conditions: A-431, 4 h; procedure, shortened: as §1
[35] = test system: Malme-3M; assay: Cytotoxicity against human Malme-3M cells assessed as inhibition of cell proliferation incubated for 4 hrs by MTS assay; type: functional, cell-based; procedure, shortened: as §1
[36] = Cytotoxicity against human Hs 445 cells assessed as inhibition of cell proliferation incubated for 4 hrs by MTS assay; type: functional, cell-based; conditions: Hs 445, 4 h; procedure, shortened: as §1
[37] = Cytotoxicity against human U-87 MG cells assessed as inhibition of cell proliferation incubated for 4 hrs by MTS assay; type: functional, cell-based, U-87MG ATCC; procedure, shortened: as §1
[38] = test system: COLO 205; assay: Cytotoxicity against human COLO 205 cells assessed as inhibition of cell proliferation incubated for 4 hrs by MTS assay; type: functional, cell-based; conditions: COLO 205, 4 h; procedure, shortened: as §1

| Compound | IC50 [1] [µM] | IC50 [2] [µM] | IC50 [3] [µM] | IC50 [4] [µM] | IC50 at 4 h [5] [µM] | IC50 [6] [µM] | IC50 [7] [µM] | IC50 [8] [µM] | IC50 [9] [µM] | IC50 [10] [µM] | IC50 [11] [µM] | IC50 [12] [µM] | IC50 [13] [µM] | IC50 [14] [µM] | IC50 [15] [µM] | IC50 [16] [µM] | IC50 [17] [µM] | IC50 [18] [µM] | IC50 [19] [µM] | IC50 [20] [µM] | other results |
| --- | --- | --- | --- | --- | --- | --- | --- | --- | --- | --- | --- | --- | --- | --- | --- | --- | --- | --- | --- | --- | --- |
| NCCCC[C@H](NC(=O)[C@H](Cc1c[nH]c2ccccc12)NC(=O)[C@H](CCCCN)NC(=O)[C@H](CCCCN)NC(=O)C(NC(=O)[C@H](Cc1c[nH]c2ccccc12)NC(=O)[C@H](CCCCN)NC(=O)[C@H](CCCCN)NC(=O)[C@@H](N)Cc1c[nH]c2ccccc12)C(c1ccccc1)c1ccccc1)C(N)=O (stereo partly specified) (H-WKKW[ξDip]KKWK-NH2) | 12.5 | 9.5 | 11.6 | 7.8 | 122 | 21 | 8 | 8.9 | 11 | 19.6 | 8.2 | 9 | 8.1 | 5.3 | 5.3 | 6 | 13 | 14.1 | 4.8 | 12 | IC50 [21]: 11 µM; IC50 at 4 h [22]: 55.5 µM; IC50 [23]: 19.2 µM; IC50 [24]: 15.6 µM; IC50 [25]: 10.4 µM; IC50 [26]: 6.9 µM; IC50 at 4 h [27]: 28 µM; IC50 [28]: 9 µM; IC50 [29]: 13.9 µM; IC50 [30]: 18.1 µM; IC50 [31]: 17.9 µM; IC50 [32]: 12.4 µM; IC50 [33]: 14.1 µM; IC50 [34]: 11.7 µM; IC50 [35]: 12.4 µM; IC50 [36]: 6.5 µM; IC50 [37]: 17.3 µM; IC50 [38]: 8.7 µM |
| NCCCC[C@H](NC(=O)C(NC(=O)[C@H](Cc1c[nH]c2ccccc12)NC(=O)[C@H](CCCCN)NC(=O)[C@H](CCCCN)NC(=O)[C@H](Cc1c[nH]c2ccccc12)NC(=O)[C@H](Cc1c[nH]c2ccccc12)NC(=O)[C@H](CCCCN)NC(=O)[C@@H](N)CCCCN)C(c1ccccc1)c1ccccc1)C(N)=O (stereo partly specified) (H-KKWWKKW[ξDip]K-NH2) | 4.9 | 3.7 | 4.8 | 2.6 | 34.3 | 11 | 2.1 | 2.2 | 2.5 | 6.4 | 3 | 3 | 4 | 1.2 | 2.4 | 1.9 | 3.6 | 3.1 | 1.2 | 3.8 | IC50 [21]: 3.3 µM; IC50 at 4 h [22]: 16.3 µM; IC50 [23]: 5.8 µM; IC50 [24]: 5.1 µM; IC50 [25]: 2.8 µM; IC50 [26]: 2.1 µM; IC50 at 4 h [27]: 9.2 µM; IC50 [28]: 3.4 µM; IC50 [29]: 5.2 µM; IC50 [30]: 7.2 µM; IC50 [31]: 3.7 µM; IC50 [32]: 3.9 µM; IC50 [33]: 4.4 µM; IC50 [34]: 3.2 µM; IC50 [35]: 3.3 µM; IC50 [36]: 1.7 µM; IC50 [37]: 6.6 µM; IC50 [38]: 2.6 µM |
